Experimental data published in ChEMBL document CHEMBL4024713, “Novel aryl piperazines for alleviation of 'andropause' associated prostatic disorders and depression” (Eur J Med Chem, 2017).
Activity calls are given as the source filed them. No cut-off for these calls is given here.

Legend:
[1] = molecular target: T1, Androgen receptor (Homo sapiens) (UniProt P10275); test: Antagonist activity at AR (unknown origin) expressed in African green monkey COS7 cells at 7.5 uM after 24 hrs by dual luciferase reporter gene assay; type: cell-based
T1 sequence (whole entry): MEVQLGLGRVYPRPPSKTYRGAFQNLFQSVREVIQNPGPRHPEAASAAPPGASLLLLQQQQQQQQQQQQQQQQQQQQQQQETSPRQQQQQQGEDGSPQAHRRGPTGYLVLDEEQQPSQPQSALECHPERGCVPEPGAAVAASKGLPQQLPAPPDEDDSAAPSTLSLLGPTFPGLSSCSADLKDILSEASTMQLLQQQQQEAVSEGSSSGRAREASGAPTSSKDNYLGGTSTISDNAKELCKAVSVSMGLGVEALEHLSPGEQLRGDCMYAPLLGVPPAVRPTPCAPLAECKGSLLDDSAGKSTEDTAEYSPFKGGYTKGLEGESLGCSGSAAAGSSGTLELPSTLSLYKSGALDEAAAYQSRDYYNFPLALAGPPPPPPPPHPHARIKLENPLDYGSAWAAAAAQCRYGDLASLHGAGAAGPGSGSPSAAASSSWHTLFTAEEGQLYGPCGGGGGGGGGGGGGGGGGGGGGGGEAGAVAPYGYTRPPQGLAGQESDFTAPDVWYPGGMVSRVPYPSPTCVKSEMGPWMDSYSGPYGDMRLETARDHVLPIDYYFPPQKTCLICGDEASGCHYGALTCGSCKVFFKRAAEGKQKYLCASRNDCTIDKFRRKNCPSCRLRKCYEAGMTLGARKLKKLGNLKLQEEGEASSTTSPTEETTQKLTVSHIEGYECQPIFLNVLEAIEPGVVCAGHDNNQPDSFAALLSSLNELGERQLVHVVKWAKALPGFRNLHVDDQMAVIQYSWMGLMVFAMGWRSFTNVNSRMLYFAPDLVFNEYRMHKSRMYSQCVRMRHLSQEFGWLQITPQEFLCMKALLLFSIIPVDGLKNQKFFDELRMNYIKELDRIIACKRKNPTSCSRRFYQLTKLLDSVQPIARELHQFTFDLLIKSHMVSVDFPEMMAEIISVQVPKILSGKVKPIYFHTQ
Summary of the method: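 Cos7 cells (AR-negative) transiently transfected for 8 h with pARE-E1B-LUC reporter plus pCR3.1.AR expression vector. Then in complete medium, treated with compound at 7.5 μM for 24 h; bicalutamide 3 μM as positive control. Luciferase normalized to pRL-SV40 internal control, expressed as RLU relative to control = 100%.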

[2] = test system: Rattus norvegicus; test: Toxicity in citral-induced prostatic hyperplasia Sprague-Dawley rat model assessed as effect on seminal vesicle weight at 10 mg/kg, po administered once daily coadministered with citral for 21 days measured 24 hrs last post dose; type: organism-based; details: in vivo
[3] = test system: Rattus norvegicus; test: Anti-androgenic activity in citral-induced prostatic hyperplasia Sprague-Dawley rat model assessed increase in distinction between stromal and acinar compartments at 10 mg/kg, po administered once daily coadministered with citral for 21 days measured 24 hrs last post dose by hematoxyline and eosin stainig based light microscopic analysis; type: functional, organism-based
Summary of the method: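 Adult male Sprague-Dawley rats (250-280 g, n = 5), citral 100 mg/kg orally once daily for 28 days. From day 8, compound or flutamide at 10 mg/kg orally once daily for the remaining 21 days. Prostate weight is expressed relative to the citral group (100%). Prostates fixed in 10% formalin; 5 μ sections stained with H&E, examined by light microscopy.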

[4] = test system: Mus musculus; test: Anti-depressant like activity in Swiss albino mouse assessed as reduction in immobility time at 20 mg/kg, po administered 60 mins prior to test measured for 5 mins by forced swim test relative to control; type: functional; design: scale not given: the % may be the effect or the level left
Summary of the method: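 Male Swiss albino mice (20-25 g); compound 20 mg/kg, imipramine 60 mg/kg or fluoxetine 20 mg/kg given orally in 1% gum acacia (10 mL/kg). After 60 min: 15 min pre-swim in a water cylinder (10 cm depth, 25 ± 1 °C), then retest at 24 h. Immobility recorded for 5 min after 1 min acclimatization; N = 7-9, mean ± SEM, unpaired t-test.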

[5] = test system: Mus musculus; test: Anti-depressant like activity in Swiss albino mouse assessed as reduction in immobility time at 20 mg/kg, po measured for 5 mins by tail suspension test; type: functional, organism-based
Summary of the method: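 Male Swiss albino mice dosed orally in 1% gum acacia; imipramine as standard. Each mouse suspended by the tail with tape to a horizontal bar 60 cm above the table. Immobility (no limb or body movement other than respiration) recorded for 5 min after 1 min acclimatization; N = 5.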

[6] = test system: Mus musculus; test: Toxicity in Swiss albino mouse assessed as latency time to fall at 20 mg/kg, po measured at 1 hr interval for 4 hrs by rotarod test; type: organism-based; details: in vivo
Summary of the method: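 Mice trained on the rotarod (5 to 10 rpm), 2 min trials, 3 per day for two days. On day 3, tested before oral dosing and at 1, 2, 3 and 4 h after, recording latency to fall.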

[7] = AUClast in Sprague-Dawley rat serum at 10 mg/kg, iv administered as single dose by LC-MS/MS analysis; type: ADME, organism-based; design: dose 10 mg/kg, route intravenous, time 0 - last
Summary of the method: (§1)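 Male Sprague Dawley rats (250 ± 25 g), fasted overnight (12-16 h), n = 3 per time point; single 10 mg/kg dose orally by feeding needle, or iv from DMSO solution. Serum, prostate and hypothalamus collected up to 48 h post oral dose; hypothalamus from three rats pooled. LC-MS/MS (MRM, phenacetin internal standard), linear 5-400 ng/mL; noncompartmental and compartmental analysis.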

[8] = Half life in Sprague-Dawley rat serum at 10 mg/kg, iv administered as single dose by LC-MS/MS analysis; type: ADME, organism-based; summary of the method: as §1
[9] = Volume of distribution at steady state in Sprague-Dawley rat serum at 10 mg/kg, iv administered as single dose by LC-MS/MS analysis; type: ADME, organism-based; details: read-out: Vdss; summary of the method: as §1
[10] = Cmax in Sprague-Dawley rat serum at 10 mg/kg, po administered as single dose by LC-MS/MS analysis; type: ADME, organism-based; design: dose 10 mg/kg, route oral; summary of the method: as §1
[11] = Half life in Sprague-Dawley rat serum at 10 mg/kg, po administered as single dose by LC-MS/MS analysis; type: ADME, organism-based; summary of the method: as §1
[12] = Clearance in Sprague-Dawley rat serum at 10 mg/kg, po administered as single dose by LC-MS/MS analysis; type: ADME, organism-based; summary of the method: as §1
[13] = Cmax in Sprague-Dawley rat prostate at 10 mg/kg, po administered as single dose by LC-MS/MS analysis; type: ADME, organism-based, Prostate gland; design: dose 10 mg/kg, route oral; summary of the method: as §1
[14] = Half life in Sprague-Dawley rat prostate at 10 mg/kg, po administered as single dose by LC-MS/MS analysis; type: ADME, organism-based, Prostate gland; summary of the method: as §1
[15] = Volume of distribution at steady state in Sprague-Dawley rat prostate at 10 mg/kg, po administered as single dose by LC-MS/MS analysis; type: ADME, organism-based, Prostate gland; details: in vivo; summary of the method: as §1
[16] = Cmax in Sprague-Dawley rat hypothalamus at 10 mg/kg, po administered as single dose by LC-MS/MS analysis; type: ADME, organism-based; design: dose 10 mg/kg, route oral; summary of the method: as §1
[17] = Tmax in Sprague-Dawley rat hypothalamus at 10 mg/kg, po administered as single dose by LC-MS/MS analysis; type: ADME, organism-based; summary of the method: as §1
[18] = test system: Hypothalamus; test: AUClast in Sprague-Dawley rat hypothalamus at 10 mg/kg, po administered as single dose by LC-MS/MS analysis; type: ADME, organism-based; details: in vivo; summary of the method: as §1
[19] = test system: Hypothalamus; test: Clearance in Sprague-Dawley rat hypothalamus at 10 mg/kg, po administered as single dose by LC-MS/MS analysis; type: ADME, organism-based; details: in vivo; summary of the method: as §1
[20] = test system: Hypothalamus; test: Volume of distribution at steady state in Sprague-Dawley rat hypothalamus at 10 mg/kg, po administered as single dose by LC-MS/MS analysis; type: ADME, organism-based; details: in vivo; summary of the method: as §1

- Activity [1]: Active
- AUC(0-t) [7]: 2500 ng·h/mL
- half-life [8]: 5.2 h
- Vd [9]: 28.3 L/kg
- Cmax [10]: 329 ng/mL
- half-life [11]: 5.4 h
- CL/F [12]: 65 mL/min/kg
- Cmax [13]: 572 ng/g
- half-life [14]: 155 h
- Vdss [15]: 3.6 g/kg
- Cmax [16]: 461 ng/g
- Tmax [17]: 1 h
- AUClast [18]: 4.2 µg·h/g
- CL [19]: 0.8 g/h/kg
- Vdss [20]: 6.6 g/kg
Structure (SMILES): c1ccc(N2CCN(CCCN3CCN(c4ccccn4)CC3)CC2)nc1
- Activity [2]: Non-Toxic
- Activity [3]: Active
- Activity [4]: 69.4%
- Activity [5]: Active
- Time [6]: 120 s
